From PubChem
Sampled rows, rich in hits. Any-hit rate of the full collection: about 3.7%.
KCNK9 inh = KCNK9 potassium channel inhibitors, primary screen, HEK293 cells, thallium flux | FluxOR thallium flux fluorescence; stronger effect = lower value | B-score at 10 µM | hit rate 1.2% among 310,000;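 active = ratio B-score over 3 SD below the library mean, with starting fluorescence within 5 SD of its mean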;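 note: negative B-score means less thallium flux so channel inhibition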
hERG protect = hERG rescue from dofetilide block, primary screen, cell-based, CHO-hERG, FluxOR thallium flux, dofetilide IC70. Voltage-gated inwardly rectifying potassium channel KCNH2 (Homo sapiens), Q12809. dofetilide IC70 present. activation (rescue from dofetilide block), less the hit threshold, % at 10 µM. hit rate 0.51% among 310,000;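 active = activation above the mean of controls blocked by dofetilide plus 5 SD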;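 note: thallium influx through hERG after potassium depolarization seen as dye fluorescence rise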
KCNQ1 block = inhibitors of human KCNQ1 channel, primary screen, cell-based, thallium flux, high-throughput. hit rate 1.3% among 310,000. B-score at 10 µM. Potassium voltage-gated channel subfamily KQT member 1 (Homo sapiens), P51787. CHO-K1 KCNQ1, FluxOR thallium flux fluorescence; stronger effect = higher value;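 active = compounds whose thallium flux B-score, printed positive for inhibition, exceeds three library SD while starting fluorescence stays within three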;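 note: channel opened by potassium depolarization with thallium stimulus after 20 min compound exposure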
Target sequence (P51787 whole entry, looked up): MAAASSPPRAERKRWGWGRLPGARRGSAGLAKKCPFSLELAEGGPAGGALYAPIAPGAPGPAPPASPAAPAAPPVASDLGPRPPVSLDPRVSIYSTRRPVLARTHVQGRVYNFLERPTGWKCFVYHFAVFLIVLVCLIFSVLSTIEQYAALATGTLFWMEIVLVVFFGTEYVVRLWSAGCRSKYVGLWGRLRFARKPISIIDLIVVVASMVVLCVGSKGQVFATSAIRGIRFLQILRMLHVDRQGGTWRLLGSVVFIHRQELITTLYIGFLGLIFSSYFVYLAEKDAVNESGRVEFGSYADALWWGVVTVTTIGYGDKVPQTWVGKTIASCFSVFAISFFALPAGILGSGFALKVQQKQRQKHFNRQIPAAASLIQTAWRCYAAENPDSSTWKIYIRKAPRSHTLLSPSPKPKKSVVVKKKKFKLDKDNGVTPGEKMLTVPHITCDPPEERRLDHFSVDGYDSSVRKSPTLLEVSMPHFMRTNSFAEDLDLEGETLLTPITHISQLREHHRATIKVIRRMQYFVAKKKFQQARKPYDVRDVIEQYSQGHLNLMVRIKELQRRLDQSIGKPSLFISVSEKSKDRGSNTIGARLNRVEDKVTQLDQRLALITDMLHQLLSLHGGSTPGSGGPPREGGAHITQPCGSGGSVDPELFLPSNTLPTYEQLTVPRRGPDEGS
KCNK3 inh = human KCNK3 channel inhibitors, primary screen, CHO cells, FluxOR thallium flux, B-score; Potassium channel subfamily K member 3 (Homo sapiens), O14649; FluxOR fluorescence; stronger effect = lower value; B-score at 10 µM; hit rate 0.84% among 340,000; AID 602410, 2012;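 active = B-score under library mean minus 4 SD, starting fluorescence ratio at most library mean plus 5 SD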;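 note: more negative B-score means stronger inhibition of thallium flux through KCNK3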
Kir21 block = inhibitors of mouse Kir2.1 inward-rectifier potassium channel | B-score at 10 µM | HEK293-Kir2.1, FluxOR thallium flux fluorescence; stronger effect = lower value | hit rate 0.85% among 310,000 | AID 1672, 2009;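 active = fluorescence ratio B-score at or below minus 3 SD of library scores, with starting-brightness B-score within 2 SD, cut at about -4.2 in these data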;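 note: channel flux triggered by added potassium and thallium sulfate stimulus; B-score of peak minus minimum fluorescence over baseline after thallium stimulus; more negative B-score means stronger Kir2.1 block with less thallium influx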
KCNQ1 pot = potentiators or activators of KCNQ1 channel, primary screen, cell-based, thallium flux, high-throughput; Potassium voltage-gated channel subfamily KQT member 1 (Homo sapiens), P51787; CHO-K1 KCNQ1, thallium flux FluxOR fluorescence; stronger effect = higher value; B-score at 10 µM; hit rate 0.35% among 310,000; AID 2648, 2010;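 active = fluorescence ratio B-score, a plate-corrected score, at least three library SD, with initial intensity B-score within 5 SD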
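Assay system: CHO-K1 cells stably expressing KCNQ1; Medium: assay buffer with matched DMSO; Also added: K+/Tl+ depolarizing stimulus; Dosing: single dose; Timing: dye 90 min, compound 20 min, room temperature; Measured by: kinetic FluxOR thallium fluorescence, 10-s 1-Hz baseline, 110-s post-stimulus read; Read-out: peak-minus-minimum fluorescence over initial fluorescence, negative-control normalized, B-scored.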
KCNQ1 block val = KCNQ1 potassium channel inhibitors, confirmation, cell-based, Tl flux, duplicate. hit rate 93% among 1,600. AID 588353, 2011. inhibition, % at 10 µM. KCNQ1 cell line, FluxOR thallium flux fluorescence. shares compounds with KCNQ1 block;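 active = primary screen active, with duplicate mean exceeding buffer control mean plus 3 SD of buffer wells, cut at about 28% in these data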;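 note: 0% = buffer control ratio and 100% = XE991 inhibitor control ratio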
CHO Tl flux = thallium flux effects in parental CHO cells, counter-screen for KCNQ1 inhibitor project, cell-based, Tl flux; shares compounds with KCNQ1 block; parental CHO-K1, FluxOR thallium flux fluorescence ratio; stronger effect = lower value; zero means no signal rise above baseline; fluorescence ratio (Tl flux) at 10 µM; hit rate 21% among 1,600; AID 588366, 2011;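 active = mean of duplicate thallium-flux fluorescence ratios in parental host cells more than 5 SD below the buffer control mean, cut at about 0.38 in these data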;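 note: ratio is peak minus minimum fluorescence divided by baseline fluorescence; actives read low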
KCNQ1 ephys val = KCNQ1 channel inhibitors, confirmation, orthogonal assay, cell-based, automated electrophysiology; hit rate 20% among 490; KCNQ1-CHO cells, automated patch clamp current; calls only at 10 µM; AID 624120, 2012; shares compounds with KCNQ1 block;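 active = KCNQ1 current drop exceeding 3 SD of negative control wells, seen in both duplicate runs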;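 note: steady state current during a 2 s step from -80 to +40 mV; negative values mean current inhibition and positive values mean potentiation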
KCNQ2 spec = KCNQ2 channel inhibition, selectivity assay for KCNQ1 inhibitor project, cell-based; KCNQ2 cells, FluxOR thallium flux fluorescence; hit rate 71% among 1,600; inhibition, % at 10 µM; AID 651746, 2012; shares compounds with KCNQ1 block;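 active = mean percent inhibition of the KCNQ2 thallium signal more than 5 SD above the buffer-only control wells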;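 note: KCNQ2 expressed in CHO cells; 0% = buffer control wells and 100% = XE-991 inhibitor control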
KCNQ1-KCNE1 inh = KCNQ1/KCNE1 channel inhibition, selectivity assay for KCNQ1 inhibitor project, CHO-K1 cells, thallium flux, FluxOR. shares compounds with KCNQ1 block. FluxOR thallium flux fluorescence. inhibition, % at 10 µM. hit rate 77% among 1,600. AID 652147, 2013;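 active = mean percent inhibition of duplicate wells above the buffer-only control mean plus 3 SD of those controls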;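 note: 0% = buffer only wells and 100% = XE-991 inhibitor control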
KCNK9 block conf = KCNK9 potassium channel inhibitors, confirmation, HEK293 cells, thallium flux, duplicate; AID 492992, 2010; inhibition, % at 10 µM; shares compounds with KCNK9 inh; hit rate 43% among 4,900; FluxOR thallium flux fluorescence;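 active = thallium signal inhibited by more than 5 SD of the compound-free buffer control wells, on both duplicate plates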;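 note: 0% = assay buffer control wells without compound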
Kir2-1 spec = mouse Kir2.1 channel inhibition, confirmation, selectivity assay for KCNK9 modulator project, cell-based, HEK293, thallium flux; AID 492993, 2010; shares compounds with KCNK9 inh; Kir2.1 cells, FluxOR thallium flux fluorescence; hit rate 4% among 4,900; inhibition, % at 10 µM;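 active = thallium signal drop more than 5 SD beyond the mean of the no-compound control wells, seen in both duplicate plates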;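 note: signal is fluorescence rise after thallium addition divided by baseline fluorescence; plate controls were assay buffer only for no effect and full block by chlorpromazine control for full effect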
HEK293 Tl ctr = thallium flux in non-induced HEK293 cells, confirmation, counter-screen for KCNK9 inhibitor project, cell-based, second counter screen, non-induced KCNK9-HEK293; shares compounds with KCNK9 inh; FluxOR thallium flux; inhibition, % at 10 µM; hit rate 40% among 4,900; AID 492997, 2010;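 active = thallium signal drop beyond 5 SD of the untreated control mean, on both duplicate plates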;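 note: plate controls were buffer only IC0 wells for no effect and SID17386958 at its maximal inhibitory level for full effect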
Starred values were filed as active, the others as inactive.

Results for Cc1ccc(/C=N/NC(=O)c2ccc(-n3cnnn3)cc2)cc1 ?
KCNK3 inh: inactive

What do the screens show for `Cc1ccccc1OCC(=O)Nc1ccccc1C(=O)NC1CC1`?
KCNK9 inh: inactive; hERG protect: -22; KCNQ1 block: 10*; KCNK3 inh: inactive; Kir21 block: 0.81; KCNQ1 pot: inactive; KCNQ1 block val: 92*; CHO Tl flux: 0.5; KCNQ1 ephys val: inactive; KCNQ2 spec: 123%*; KCNQ1-KCNE1 inh: 128%*

Results for CCOC(=O)c1cccc(Nc2nc(-c3cccnc3)nc3ccccc23)c1 ?
KCNK9 inh: inactive; hERG protect: -19; KCNQ1 block: 7*; KCNK3 inh: inactive; Kir21 block: -0.02; KCNQ1 pot: inactive; KCNQ1 block val: 124*; CHO Tl flux: 0.39; KCNQ1 ephys val: inactive; KCNQ2 spec: 122%*; KCNQ1-KCNE1 inh: active

How did CC(=O)c1sc2nc(-c3cccs3)cc(C(F)(F)F)c2c1N do in these assays?
KCNK9 inh: -9.1*; hERG protect: -4; KCNQ1 block: 7*; KCNK3 inh: inactive; Kir21 block: -3.7; KCNQ1 pot: inactive; KCNQ1 block val: 104*; CHO Tl flux: 0.29*; KCNQ2 spec: inactive; KCNQ1-KCNE1 inh: 154%*; KCNK9 block conf: 42%*; Kir2-1 spec: 30%*; HEK293 Tl ctr: 66%*

What do the screens show for `COC(=O)c1ccc(S(=O)(=O)N2CCN(C(c3ccccc3)c3ccccc3)CC2)n1C`?
KCNK9 inh: inactive; hERG protect: -3; KCNQ1 block: inactive; KCNK3 inh: inactive; Kir21 block: 1.1; KCNQ1 pot: inactive; KCNK9 block conf: inactive; Kir2-1 spec: inactive; HEK293 Tl ctr: inactive

How did CCOc1ccc2cc(S(=O)(=O)n3ccnc3C)ccc2c1 do in these assays?
KCNK9 inh: inactive; hERG protect: -3; KCNQ1 block: inactive; KCNK3 inh: inactive; Kir21 block: -3.6; KCNQ1 pot: inactive

Results for COc1ccc(CCC(C)NCCc2ccc(Cl)cc2Cl)cc1 (centres undefined) ?
KCNK9 inh: inactive; hERG protect: -20; KCNQ1 block: 14*; KCNK3 inh: inactive; Kir21 block: -13*; KCNQ1 pot: inactive; KCNQ1 block val: 99*; CHO Tl flux: 0.47; KCNQ2 spec: 96%*; KCNQ1-KCNE1 inh: 106%*

Results for Cc1ccc(CSCCNC(=O)CCSc2ccccc2)cc1 ?
KCNK9 inh: inactive; hERG protect: -9; KCNQ1 block: inactive; KCNK3 inh: inactive; Kir21 block: 0.14; KCNQ1 pot: inactive

Results for Cc1nc(C)c(C(=O)N2CCCC(C(=O)c3ccc(Cl)cc3C)C2)s1 (centres undefined) ?
KCNK9 inh: inactive; hERG protect: -6; KCNQ1 block: inactive; KCNK3 inh: inactive; Kir21 block: -2.8; KCNQ1 pot: inactive

What do the screens show for `CCOC(=O)c1c(-c2ccccc2)csc1NC(=S)N(CC)CC`?
KCNK9 inh: -8.2*; hERG protect: -11; KCNQ1 block: 7*; KCNK3 inh: inactive; Kir21 block: 0.05; KCNQ1 pot: inactive; KCNQ1 block val: 126*; CHO Tl flux: 0.49; KCNQ1 ephys val: inactive; KCNQ2 spec: 106%*; KCNQ1-KCNE1 inh: 145%*; KCNK9 block conf: 46%*; Kir2-1 spec: inactive; HEK293 Tl ctr: 28%*

How did Cc1cccc(-c2nc(Nc3ccc(N4CCOCC4)cc3)c3ccccc3n2)c1 do in these assays?
KCNK9 inh: inactive; hERG protect: -8; KCNQ1 block: 13*; KCNK3 inh: inactive; Kir21 block: 0.64; KCNQ1 pot: inactive; KCNQ1 block val: 108*; CHO Tl flux: 0.43; KCNQ1 ephys val: inactive; KCNQ2 spec: 90%*; KCNQ1-KCNE1 inh: 148%*

How did Oc1c(Br)cc(Br)c(/C=N/n2c(-c3ccccc3)n[nH]c2=S)c1Br do in these assays?
KCNK9 inh: inactive; hERG protect: -6; KCNQ1 block: 7*; KCNK3 inh: inactive; Kir21 block: 1.8; KCNQ1 pot: inactive; KCNQ1 block val: 83*; CHO Tl flux: 0.45; KCNQ2 spec: inactive; KCNQ1-KCNE1 inh: inactive; KCNK9 block conf: inactive; Kir2-1 spec: inactive; HEK293 Tl ctr: inactive
